Source: PubChem BioAssay
Unmarked numbers belong to inactive results. Inconclusive results are not listed. Active and inactive are the calls of the source.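 Rule for the calls, unless noted: active = RAM network inhibition above 8.4% in each of two replicates, 3 SD over the compound average; inconclusive = above 8.4% inhibition in only one replicate; inactive = 8.4% inhibition or less in each replicate.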

Columns and labels:
[1] = S. cerevisiae growth inhibition in permissive medium (OD615), pilot counter-assay for S. cerevisiae lifespan shortening project, permissive growth control (AID 705;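 active = growth inhibition above 25% in both replicates, a cutoff set 3 SD above the mean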); conditions: OD615, 24 h, at 10 µM, stronger effect = higher value
In short: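 System: Engineered DeaD yeast | Buffer or medium: SC raffinose/galactose permissive medium | Doses: 10 µM single dose, 0.25% DMSO | Times: 24 h exposure, 30 °C | Measured by: OD615 turbidity read | Read-out: Yeast growth inhibition indicated by reduced 24 h OD615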

[2] = S. cerevisiae growth inhibition in restrictive medium, OD615, pilot screen, restrictive growth control, yeast lifespan reduction project (AID 706;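 active = growth inhibition above a set limit, 3 SD over mean compound inhibition, in both replicates, cut at about 43% in these data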;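 note: modified DeaD lifespan yeast strain shifted to restrictive glucose medium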); conditions: OD615, 48 h, at 10 µM, stronger effect = higher value
In short: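 Assay system: engineered S. cerevisiae DeaD strain; Buffer or medium: CSMM-D glucose medium; Dosing: 10 µM compound, 0.25% DMSO; Times: cell pre-growth 4 h, compound exposure 48 h, 30 °C; Detection: absorbance (optical density) measured at 615 nm.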

[3] = doxorubicin toxicity protection in MRP-1 cells – H69AR cells, CellTiter-Glo, duplicate, MRP-1 activator project, pilot screen (AID 807;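 active = viability increase at or above a cutoff of the median across tested compounds plus 3 SD, cut at about 8.5% in these data, passing the limit was not always enough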;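 note: compound pretreatment 18-22 h then 72 h combined with doxorubicin; 0% = doxorubicin alone and 100% = vehicle without doxorubicin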); conditions: H69AR viability with doxorubicin, CellTiter-Glo luminescence; at 10 µM; stronger effect = higher value
[4] = viability of HCT116 without oncogenic beta-catenin – human colon tumor cells, pilot screen (AID 823;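 active = cell viability at or below a set limit in both duplicate runs, the limit being the all-compound median minus 4 SD, cut at about 23% in these data, passing the limit was not always enough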;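 note: 0% = wells killed by 20 µM Hyamine and 100% = untreated DMSO cell wells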); conditions: HCT116 beta-catenin knockout viability, CellTiter-Glo, 60 h; at 10 µM; stronger effect = lower value
[5] = viability of PTEN-null HCT116 cells – cell-based, HCT116 clonal line, CellTiter-Glo, pilot screen (AID 824;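 active = viability at or below 27.92% in each of two runs, the all-compound median minus 4 SD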;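 note: 0% = 20 µM Hyamine control and 100% = vehicle cell control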); conditions: HCT116 PTEN-deleted viability, 60 h, at 10 µM, stronger effect = lower value
[6] = RAM pathway blockade in budding yeast – dse1pr::URA3 reporter, 5-FOA selection, pilot screen (AID 869;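 active = inhibition over a set limit, the all-compound mean plus 3 SD, in both replicate runs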;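 note: 0% = DMSO wells with no growth and 100% = 10 µM 1-NA-PP1 with full growth; RAM network block rescues cells from 5-FOA so hits raise OD615 growth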); conditions: S. cerevisiae dse1pr::URA3 5-FOA growth, OD615, 2 d; at 10 µM; stronger effect = higher value; strain carries analog-sensitive mutant Cbk1 kinase
[7] = RAM signaling pathway blockade in yeast – S. cerevisiae, Pdr1DBD-CYC8 efflux-inhibited sensitized strain, primary screen (AID 1298);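 note: 0% = DMSO untreated cells without growth and 100% = 10 µM 1-NA-PP1 full growth; higher means more yeast growth rescued from 5-FOA killing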; conditions: S. cerevisiae cbk1-as DSE1-URA3 strain, 5-FOA growth OD615, 2 d; at 50 µM; stronger effect = higher value

Compound | growth inhibition [1] [%] | growth inhibition [2] [%] | viability increase [3] [%] | viability [4] | viability [5] | inhibition [6] [%] | RAM network inhibition [7] [%]
Cc1cc(-n2c(SCCC#N)nnc2-c2cccnc2)ccc1Cl | -12.4 | -22.3 | -2.79 | 98.7% | 94.5% | 3.32 | 5.99
CCN(CC)C(=O)C1CCN(S(=O)(=O)c2ccc(C3CNC(=O)C3)cc2)CC1 (configuration not stated) | 3.76 | -0.015 | 0.02 | 99.9% | 106% | 1.81 | 2.47
Nc1cc(C(F)(F)F)ccc1C(=O)O | 9.88 | 9.9 | -1.66 | 97.3% | 95.3% | 0.43 | 0.63
COc1ccc(Cl)cc1C(=O)N(Cc1nc(-c2cccc(C)c2)no1)C(C)C | -18.4 | -10.7 | 0.87 | 58.8% | 57.6% | 2.31 | 8.49
[O-]/[N+](=C/c1cccnc1)c1ccc(Br)cc1 | -11.4 | -4.11 | -4.72 | 93.8% | 94% | 2.69 | 8.64
C=CCOC(=O)C1=C(C)N=C2SCCC(=O)N2C1c1ccc(OC(=O)c2ccco2)cc1 (configuration not stated) | 5.35 | 24.3 | -0.72 | 94.2% | 85.8% | 1.94 | 5.69
COc1cc2c(cc1OC)C1=C(C#N)CN(C3CCCCC3)CN1CC2 | -11.3 | 4.15 | -3.47 | 90% | 81.1% | 2.15 | 3.92
O=C(C1CCN(S(=O)(=O)c2cccc3cccnc23)CC1)N1CCn2c1nc1ccccc12 | -1.95 | -3.35 | -1.86 | 87.7% | 83.2% | 2.52 | -1.55
Clc1ccc(Cc2nnc(-c3ccccc3Br)o2)cc1 | 1.55 | -0.37 | 4.88 | 101% | 91.3% | -0.5 | 3.39
CC1(C)Nc2ccccc2N(CCC(=O)N2CCOCC2)C1=O | -13.2 | 0.485 | -0.6 | 92.9% | 96.4% | 0.905 | 2.81
CC(=O)Nc1ccc(S(=O)(=O)N2CCN(c3nc(NC4CCCC4)c4ccccc4n3)CC2)cc1 | 0.72 | -1.39 | -8.11 | 1.42% (active) | 1.7% (active) | 1.15 | 3.62
CCC/C(O)=C1\C(=O)CC(C)(C)CC1=Nc1ccccc1OC | -18.3 | -21.1 | -2.83 | 87.6% | 87% | 3.95 | 9.85
O=C(CSc1nnc(-c2ccccn2)n1Cc1ccco1)c1ccc(Cl)cc1 | 1.63 | 23.2 | -2.56 | 85.8% | 82% | 2.6 | 4.4
O=C(Cc1cc(=O)[nH]c(=O)[nH]1)N1CCC(Cc2ccccc2)CC1 | 0.795 | -5.47 | -0.99 | 96% | 94.2% | 1.33 | 3.92
CC(=O)c1ccc(N2CCN(C(=O)c3cc4c(-c5ccccc5F)nn(C)c4s3)CC2)cc1 | 3.9 | 2.33 | -2.9 | 66% | 78% | 2.27 | 6.5
c1ccc(CNn2c(N3CCOCC3)nc3ccccc32)cc1 | -14.9 | -10.9 | -3.02 | 93% | 93.2% | 0.5 | 4.26
CCCCn1c(CCNC(=O)CC)nc2ccccc21 | -8.93 | -5.17 | -1.11 | 98.8% | 101% | 1.86 | 5.26
N#Cc1ccc(CSCC(=O)O)cc1 | -10.3 | -2.01 | 1.1 | 97.4% | 107% | 2.8 | 4.42

Compound | growth inhibition [1] [%] | growth inhibition [2] [%] | viability increase [3] [%] | viability [4] | viability [5] | inhibition [6] [%] | RAM network inhibition [7] [%]
Cc1cc2cc(CNC(=O)c3ccc(S(=O)(=O)N4CCCCC4)cc3)ccc2n1C | 14.5 | 11.4 | -0.91 | 97.4% | 94.2% | 1.04 | 3.71
O=C(Cn1nc(-c2ccccc2)ccc1=O)N1CCOCC1 | 4.29 | 8.44 | -0.71 | 96% | 108% | -0.155 | 0.21
C=CCSc1nc2c(c(=O)[nH]1)C(C(C)C)C(C#N)=C(N)O2 (configuration not stated) | 0.845 | 1.47 | -2.3 | 101% | 101% | 1.75 | 1.88
CCCCS(=O)CC(COc1ccc(Cl)cc1)OC(=O)c1ccccc1 (configuration not stated) | -11.8 | -9.18 | 3.23 | 76.1% | 86.2% | 0.42 | 5.86
CC1CCc2nn(CC(=O)NCCCN3CCCCC3)cc2C1 (configuration not stated) | -15.9 | -10.3 | -2.34 | 105% | 96.7% | 1.18 | 3.77
Cn1c(-n2c(CCN3C(=O)c4ccccc4C3=O)nc3ccccc3c2=O)nc2ccccc21 | 1.63 | -2.29 | -4.94 | 68.2% | 81.2% | 0.65 | 2.45
CCc1cc(=O)oc2cc(OCC(=O)N(CC)CC)c(Cl)cc12 | 6.47 | -5.33 | 1.34 | 109% | 104% | -0.545 | 3.66
Nc1c(C(=O)CCC(=O)O)oc2ccc(Cl)cc12 | 5.78 | -0.24 | -2.01 | 100% | 99.4% | 0.635 | 5.46
O=C(O)C1C2C=CC(C2)C1C(=O)NCc1ccc2c(c1)OCO2 (configuration not stated) | -3.23 | -1.14 | -1.9 | 94.6% | 90.6% | 2.08 | 2.65
COC(=O)C1=C(C)N(C)C(=O)NC1c1ccc(O)c(OC)c1 (configuration not stated) | 0.58 | -7.74 | -0.98 | 105% | 98.9% | 0.425 | 6.2
Cc1nc2sc(C(c3ccccc3)N3CCN(C)CC3)c(O)n2n1 (configuration not stated) | -3.65 | 8.75 | 0.48 | 100% | 103% | 2.15 | 2.45
C=CCn1c(N(C)C)nc2c1c(=O)[nH]c(=O)n2C | -8.42 | -12.5 | 1.25 | 109% | 100% | 2.38 | 4.26
CCOc1ccccc1NC(=O)CCS(=O)(=O)c1cccc2nonc12 | -15 | -21.8 | -4.44 | 103% | 96.3% | 1.34 | 5.48
Cc1cc(C)c2c(n1)SCC(=O)N2CC(=O)NCCC1=CCCCC1 | -0.205 | 4.58 | -0.04 | 103% | 92.9% | 0.52 | 2.59
CCCCCSc1nc2c(c(=O)[nH]c(=O)n2C)n1CC | -13.1 | 1.94 | -3.9 | 88% | 88% | 1.18 | -1.69
Cc1c(C(=O)NCc2cccnc2)oc2ccccc12 | -3.83 | -5.65 | -3.9 | 99.2% | 87% | 1.27 | 1.07
Cc1cc(NC(=O)CSc2cn(CCNC(=O)c3ccccc3)c3ccccc23)no1 | -3.29 | -0.585 | -0.97 | 88.1% | 88.7% | 3.04 | 6.89
O=C(C1CCCN(S(=O)(=O)c2ccccc2)C1)N1CCCCCC1 (configuration not stated) | -1.18 | 0 | -1.36 | 79.6% | 94.3% | 1.79 | 4.15
